Data as given in ChEMBL document CHEMBL1147254, “New bioactive polyphenols from Theobroma grandiflorum ("cupuaçu")” (J Nat Prod, 2003).

Tests used:
[1] = system: Radical scavenging activity; assay: Antioxidant activity assessed as DPPH radical scavenging activity after 30 mins; format: functional
Procedure, shortened: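 Test samples in DMSO were mixed with a 300 µM ethanolic DPPH solution and incubated at 37 °C.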

[2] = system: HCT-116; assay: Cytotoxicity against human HCT116 cells after 72 hrs by MTT assay; format: functional, cell-based; conditions: HCT-116, 72 h
Procedure, shortened: (§1)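 About 30 000 cells per well were seeded in 96-well plates, and the medium was replaced once cultures reached 40% confluence.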

[3] = system: SW480; assay: Cytotoxicity against human SW480 cells after 72 hrs by MTT assay; format: functional, cell-based; conditions: SW480, 72 h; procedure, shortened: as §1

Structure (SMILES)	IC50 [1] [µM]	IC50 [2] [µM]	IC50 [3] [µM]
O=C(O)[C@H]1O[C@@H](Oc2c(O)cc(O)c3c(=O)cc(-c4ccc(O)c(O)c4)oc23)[C@H](O)[C@@H](O)[C@@H]1O	58.2	–	–
O=C(O)[C@H]1O[C@@H](Oc2c(O)cc(O)c3c(=O)cc(-c4ccc(O)cc4)oc23)[C@H](O)[C@@H](OS(=O)(=O)O)[C@@H]1O [THEOGRANDIN I]	341	205	164
COC(=O)[C@H]1O[C@@H](Oc2c(-c3ccc(O)c(O)c3)oc3cc(O)cc(O)c3c2=O)[C@H](O)[C@@H](O)[C@@H]1O	41.6	–	–
COC(=O)[C@H]1O[C@@H](Oc2c(O)cc(O)c3c(=O)cc(-c4ccc(O)cc4)oc23)[C@H](O)[C@@H](O)[C@@H]1O	69.2	–	–
Oc1cc(O)c2c(c1)O[C@H](c1ccc(O)c(O)c1)[C@@H](O)C2 [CIANIDANOL]	49	–	–
O=c1c(O)c(-c2ccc(O)cc2)oc2cc(O)cc(O)c12 [KAEMPFEROL]	89.7	–	–
O=C(O)[C@H]1O[C@@H](Oc2c(-c3ccc(O)c(O)c3)oc3cc(O)cc(O)c3c2=O)[C@H](O)[C@@H](O)[C@@H]1O [QUERCETIN GLUCURONIDE]	44.4	–	–
O=C(O)[C@H]1O[C@@H](Oc2c(O)cc(O)c3c(=O)cc(-c4ccc(O)c(O)c4)oc23)[C@H](O)[C@@H](OS(=O)(=O)O)[C@@H]1O [THEOGRANDIN II]	120	143	125
O=C(O)[C@H]1O[C@@H](Oc2c(O)cc(O)c3c(=O)cc(-c4ccc(O)cc4)oc23)[C@H](O)[C@@H](O)[C@@H]1O	68.1	–	–
O=c1c(O)c(-c2ccc(O)c(O)c2)oc2cc(O)cc(O)c12 [QUERCETIN]	39.7	–	–
Oc1cc(O)c2c(c1)O[C@H](c1ccc(O)c(O)c1)[C@H](O)C2 [(-)-EPICATECHIN]	49	–	–
